In ChEMBL document CHEMBL1144815, “Diphenidol-related diamines as novel muscarinic M4 receptor antagonists” (Bioorg Med Chem Lett, 2008):
Counter-ions that a name gives are not always drawn. Activity calls are given as the source filed them. No cut-off for these calls is given here.

How the values were obtained:
[1] = target: T1, Muscarinic acetylcholine receptor M1 (Homo sapiens, UniProt P11229); assay: Displacement of [3H]N-methylscopolamine from human muscarinic M1 receptor expressed in CHO-K1 cells; type: cell-based
T1 sequence (P11229 whole entry): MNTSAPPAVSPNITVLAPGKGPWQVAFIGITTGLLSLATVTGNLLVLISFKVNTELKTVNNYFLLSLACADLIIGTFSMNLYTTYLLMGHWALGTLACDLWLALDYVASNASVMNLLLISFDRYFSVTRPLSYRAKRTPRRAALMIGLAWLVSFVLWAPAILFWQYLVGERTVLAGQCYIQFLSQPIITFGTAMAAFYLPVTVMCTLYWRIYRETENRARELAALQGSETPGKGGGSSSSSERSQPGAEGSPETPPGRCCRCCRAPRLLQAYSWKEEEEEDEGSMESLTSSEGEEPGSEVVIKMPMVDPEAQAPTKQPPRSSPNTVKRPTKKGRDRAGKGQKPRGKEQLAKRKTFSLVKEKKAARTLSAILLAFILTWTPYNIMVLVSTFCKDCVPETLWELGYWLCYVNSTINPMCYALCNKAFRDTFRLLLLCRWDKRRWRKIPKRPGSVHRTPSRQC

[2] = target: T2, Muscarinic acetylcholine receptor M2 (Homo sapiens, UniProt P08172); assay: Displacement of [3H]N-methylscopolamine from human muscarinic M2 receptor expressed in CHO-K1 cells; type: cell-based
T2 sequence (P08172 whole entry): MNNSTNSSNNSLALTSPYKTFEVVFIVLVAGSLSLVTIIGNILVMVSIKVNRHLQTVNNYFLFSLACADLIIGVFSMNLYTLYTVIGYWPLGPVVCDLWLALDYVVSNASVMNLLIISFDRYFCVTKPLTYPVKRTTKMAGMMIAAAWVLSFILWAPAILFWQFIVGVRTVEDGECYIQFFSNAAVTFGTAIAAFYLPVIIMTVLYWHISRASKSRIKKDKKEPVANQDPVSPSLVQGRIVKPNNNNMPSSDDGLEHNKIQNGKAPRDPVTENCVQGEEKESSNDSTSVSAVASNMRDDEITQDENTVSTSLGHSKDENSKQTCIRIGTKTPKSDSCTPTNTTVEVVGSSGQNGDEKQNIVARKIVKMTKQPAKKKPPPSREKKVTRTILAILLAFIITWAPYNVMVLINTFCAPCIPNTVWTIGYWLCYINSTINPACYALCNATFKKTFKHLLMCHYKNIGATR
How it was run: (§1)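 Binding was measured in CHO-K1 stable transfectants expressing the human receptor subtype. Labelled ligand was [³H]-N-methylscopolamine chloride. Values are the mean of three experiments performed in triplicate.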

[3] = target: T3, Muscarinic acetylcholine receptor M3 (Homo sapiens, UniProt P20309); assay: Displacement of [3H]N-methylscopolamine from human muscarinic M3 receptor expressed in CHO-K1 cells; type: cell-based
Target sequence in this assay (P20309 whole entry): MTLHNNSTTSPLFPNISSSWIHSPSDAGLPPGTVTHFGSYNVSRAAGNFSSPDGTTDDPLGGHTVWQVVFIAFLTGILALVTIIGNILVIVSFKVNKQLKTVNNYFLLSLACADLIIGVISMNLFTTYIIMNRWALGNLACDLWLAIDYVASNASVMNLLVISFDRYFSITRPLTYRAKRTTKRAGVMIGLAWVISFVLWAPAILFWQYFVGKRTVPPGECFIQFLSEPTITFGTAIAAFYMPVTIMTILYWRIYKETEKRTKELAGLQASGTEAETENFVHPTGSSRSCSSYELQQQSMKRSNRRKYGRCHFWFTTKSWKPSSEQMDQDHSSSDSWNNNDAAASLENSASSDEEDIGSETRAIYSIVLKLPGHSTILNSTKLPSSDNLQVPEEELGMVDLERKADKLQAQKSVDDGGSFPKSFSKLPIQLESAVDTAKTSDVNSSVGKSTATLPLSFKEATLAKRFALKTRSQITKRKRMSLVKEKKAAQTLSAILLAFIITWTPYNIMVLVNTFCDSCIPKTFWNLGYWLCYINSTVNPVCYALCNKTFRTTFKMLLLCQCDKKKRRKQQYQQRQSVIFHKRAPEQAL

[4] = target: T4, Muscarinic acetylcholine receptor M4 (Homo sapiens, UniProt P08173); assay: Displacement of [3H]N-methylscopolamine from human muscarinic M4 receptor expressed in CHO-K1 cells; type: cell-based; how it was run: as §1
T4 sequence (P08173 whole entry): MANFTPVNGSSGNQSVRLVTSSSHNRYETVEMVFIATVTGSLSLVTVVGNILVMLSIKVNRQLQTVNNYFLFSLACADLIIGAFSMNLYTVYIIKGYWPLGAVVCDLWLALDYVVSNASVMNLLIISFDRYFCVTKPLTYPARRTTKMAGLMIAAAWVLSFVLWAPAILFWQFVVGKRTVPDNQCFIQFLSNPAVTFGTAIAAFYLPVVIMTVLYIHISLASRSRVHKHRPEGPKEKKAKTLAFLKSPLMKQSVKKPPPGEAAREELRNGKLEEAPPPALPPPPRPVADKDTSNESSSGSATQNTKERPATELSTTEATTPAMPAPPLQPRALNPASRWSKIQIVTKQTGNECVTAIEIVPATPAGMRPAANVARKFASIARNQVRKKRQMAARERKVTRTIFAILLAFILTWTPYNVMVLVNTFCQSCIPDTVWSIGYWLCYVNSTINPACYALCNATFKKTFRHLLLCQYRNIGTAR

[5] = target: T5, Muscarinic acetylcholine receptor M5 (Homo sapiens, UniProt P08912); assay: Displacement of [3H]N-methylscopolamine from human muscarinic M5 receptor expressed in CHO-K1 cells; type: cell-based; how it was run: as §1
T5 sequence (P08912 whole entry): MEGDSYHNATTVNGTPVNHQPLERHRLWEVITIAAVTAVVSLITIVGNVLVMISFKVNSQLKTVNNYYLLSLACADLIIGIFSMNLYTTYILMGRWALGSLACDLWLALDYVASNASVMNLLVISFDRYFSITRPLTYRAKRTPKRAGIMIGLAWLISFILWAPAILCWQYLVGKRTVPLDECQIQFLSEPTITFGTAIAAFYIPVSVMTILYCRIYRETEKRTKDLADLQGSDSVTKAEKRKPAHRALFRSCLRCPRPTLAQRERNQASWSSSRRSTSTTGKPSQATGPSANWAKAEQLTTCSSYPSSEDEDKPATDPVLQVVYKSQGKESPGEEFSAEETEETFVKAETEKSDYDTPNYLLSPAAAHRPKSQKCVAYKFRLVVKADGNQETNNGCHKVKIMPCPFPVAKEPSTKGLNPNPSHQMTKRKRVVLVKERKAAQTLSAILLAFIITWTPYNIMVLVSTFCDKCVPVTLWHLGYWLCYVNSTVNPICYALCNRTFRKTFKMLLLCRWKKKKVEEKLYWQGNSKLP

[6] = target: T3, Muscarinic acetylcholine receptor M3; assay: Antagonist activity at human muscarinic M3 receptor expressed in CHO cells assessed as inhibition of carbachol-induced Eu-GTP binding; type: cell-based
How it was run: (§2)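 Membranes from CHO-K1 cells stably expressing the human receptor subtype. Agonist was carbachol, and the read-out was carbachol-stimulated binding of the non-hydrolysable analogue Eu-GTP to Gα subunits. pKb was estimated functionally by concentration-ratio analysis. Values are the mean of three experiments run in triplicate.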
Target sequence in this assay (P20309 whole entry, looked up): as the sequence (P20309 whole entry) above

[7] = target: T6, Muscarinic acetylcholine receptor M4 (Homo sapiens) (UniProt P08173); assay: Antagonist activity at human muscarinic M4 receptor expressed in CHO cells assessed as inhibition of carbachol-induced Eu-GTP binding; type: cell-based; how it was run: as §2
T6 sequence (whole entry): T4 sequence (P08173 whole entry)

[8] = target: T7, Muscarinic acetylcholine receptor M5 (Homo sapiens) (UniProt P08912); assay: Antagonist activity at human muscarinic M5 receptor expressed in CHO cells assessed as inhibition of carbachol-induced Eu-GTP binding; type: cell-based; how it was run: as §2
T7 sequence (whole entry): T5 sequence (P08912 whole entry)

[9] = target: T8, Muscarinic acetylcholine receptor M1 (Homo sapiens) (UniProt P11229); assay: Antagonist activity at human muscarinic M1 receptor expressed in CHO cells assessed as inhibition of basal Eu-GTP binding; type: cell-based
T8 sequence (whole entry): T1 sequence (P11229 whole entry)

[10] = target: T9, Muscarinic acetylcholine receptor M2 (Homo sapiens) (UniProt P08172); assay: Antagonist activity at human muscarinic M2 receptor expressed in CHO cells assessed as inhibition of basal Eu-GTP binding; type: cell-based
T9 sequence (whole entry): T2 sequence (P08172 whole entry)

[11] = target: T3, Muscarinic acetylcholine receptor M3; assay: Antagonist activity at human muscarinic M3 receptor expressed in CHO cells assessed as inhibition of basal Eu-GTP binding; type: cell-based
Target sequence in this assay (P20309 whole entry, looked up): as the sequence (P20309 whole entry) above

[12] = target: T6, Muscarinic acetylcholine receptor M4 (Homo sapiens); assay: Antagonist activity at human muscarinic M4 receptor expressed in CHO cells assessed as inhibition of basal Eu-GTP binding; type: cell-based
[13] = target: T7, Muscarinic acetylcholine receptor M5 (Homo sapiens); assay: Antagonist activity at human muscarinic M5 receptor expressed in CHO cells assessed as inhibition of basal Eu-GTP binding; type: cell-based
[14] = target: T4, Muscarinic acetylcholine receptor M4; assay: Antagonist activity at human muscarinic M4 receptor expressed in CHO cells assessed as blockade of carbachol-induced inhibition of forskolin-stimulated cAMP accumulation; type: functional, cell-based
[15] = target: T8, Muscarinic acetylcholine receptor M1 (Homo sapiens); assay: Antagonist activity at human muscarinic M1 receptor expressed in CHO cells assessed as inhibition of carbachol-induced Eu-GTP binding; type: cell-based; how it was run: as §2
[16] = target: T9, Muscarinic acetylcholine receptor M2 (Homo sapiens); assay: Antagonist activity at human muscarinic M2 receptor expressed in CHO cells assessed as inhibition of carbachol-induced Eu-GTP binding; type: cell-based; how it was run: as §2

Row | Ki [1] | Ki [2] | Ki [3] | Ki [4] | Ki [5] | pKb [6] | pKb [7] | pKb [8] | Activity [9] | Activity [10] | Activity [11] | Activity [12] | Activity [13] | EC50 [14] | IC50 [14] | pKb [15] | pKb [16] | SMILES
1 | 7.76 µM | 35.5 µM | 7.41 µM | 9.77 µM | 13.5 µM |  |  |  |  |  |  |  |  |  |  |  |  | CN1CCN(CCCC(O)(c2ccccc2)c2ccccc2)CC1
2 | 0.2 µM | 0.275 µM | 0.275 µM | 0.288 µM | 0.708 µM |  |  |  |  |  |  |  |  |  |  |  |  | C[N+]1(CCCC(O)(c2ccccc2)c2ccccc2)CCCCC1
3 | 5.75 µM | 3.98 µM | 5.25 µM | 1.17 µM | 2.88 µM |  |  |  |  |  |  |  |  |  |  |  |  | CN1CCC(C2CCN(CCCC(O)(c3ccccc3)c3ccccc3)CC2)CC1
4 | 363 µM | 457 µM | 70.8 µM | 100 µM | 123 µM |  |  |  |  |  |  |  |  |  |  |  |  | OC(CCCN1CCN(c2ccccc2)CC1)(c1ccccc1)c1ccccc1
5 | 0.603 µM | 7.24 µM | 0.661 µM | 1.17 µM | 1.41 µM |  |  |  |  |  |  |  |  |  |  |  |  | OC(CCCN1CCNCC1)(c1ccccc1)c1ccccc1
6 | 17.4 µM | 25.7 µM | 7.59 µM | 22.9 µM | 6.92 µM |  |  |  |  |  |  |  |  |  |  |  |  | C[N+]1(CCCC(O)(c2ccccc2)c2ccccc2)CCN(c2ccccc2)CC1
7 |  | 2.82 µM |  | 0.912 µM | 1.29 µM |  |  |  |  |  |  |  |  |  |  |  |  | OC(CCCN1CCCCC1)(c1ccccc1)c1ccccc1 [DIPHENIDOL HYDROCHLORIDE]
8 | 2.95 µM | 23.4 µM | 4.07 µM | 4.79 µM | 9.55 µM |  |  |  |  |  |  |  |  |  |  |  |  | C[N+]1(C)CCN(CCCC(O)(c2ccccc2)c2ccccc2)CC1
9 | 8.32 µM | 4.37 µM | 3.63 µM | 2.69 µM | 25.7 µM |  |  |  |  |  |  |  |  |  |  |  |  | C[N+]1(C)CCC(C2CC[N+](C)(CCCC(O)(c3ccccc3)c3ccccc3)CC2)CC1 (stereo unspecified)

The remaining lines, values behind:

Row | SMILES | Ki [1] | Ki [2] | Ki [3] | Ki [4] | Ki [5] | pKb [6] | pKb [7] | pKb [8] | Activity [9] | Activity [10] | Activity [11] | Activity [12] | Activity [13] | EC50 [14] | IC50 [14] | pKb [15] | pKb [16]
10 | CN(CCCC(O)(c1ccccc1)c1ccccc1)CCN(C)CCCC(O)(c1ccccc1)c1ccccc1 | 245 µM | 214 µM | 380 µM | 162 µM | 229 µM |  |  |  |  |  |  |  |  |  |  |  | 
11 | OC(CCCN1CCN(CCCC(O)(c2ccccc2)c2ccccc2)CC1)(c1ccccc1)c1ccccc1 | 851 µM | 178 µM | 87.1 µM | 22.4 µM | 23.4 µM |  |  |  |  |  |  |  |  |  |  |  | 
12 | C[N+](C)(CCCC(O)(c1ccccc1)c1ccccc1)CC[N+](C)(C)CCCC(O)(c1ccccc1)c1ccccc1 | 26.3 µM | 47.9 µM | 43.7 µM | 11.2 µM | 18.2 µM |  |  |  |  |  |  |  |  |  |  |  | 
13 | CN(CCCN(C)CCCC(O)(c1ccccc1)c1ccccc1)CCCC(O)(c1ccccc1)c1ccccc1 | 1.35 µM | 5.5 µM | 1.74 µM | 0.617 µM | 0.832 µM |  |  |  |  |  |  |  |  |  |  |  | 
14 | C[N+]1(CCCC(O)(c2ccccc2)c2ccccc2)CCN(CCCC(O)(c2ccccc2)c2ccccc2)CC1 | 7.08 µM | 2.29 µM | 5.5 µM | 1.23 µM | 1.55 µM |  |  |  |  |  |  |  |  |  |  |  | 
15 | C[N+]1(CCCC(O)(c2ccccc2)c2ccccc2)CCC(C2CC[N+](C)(CCCC(O)(c3ccccc3)c3ccccc3)CC2)CC1 (stereo unspecified) | 0.603 µM | 0.363 µM | 0.372 µM | 0.0126 µM | 0.589 µM | 6.25 | 7.83 | 6.02 | inactive | inactive | inactive | inactive | inactive | 0.067 µM | 0.067 µM | 6.04 | 6.1
16 | OC(CCCN1CCC(C2CCN(CCCC(O)(c3ccccc3)c3ccccc3)CC2)CC1)(c1ccccc1)c1ccccc1 | 0.794 µM | 0.871 µM | 0.724 µM | 0.0741 µM | 0.776 µM | 6.14 | 7.21 | 6.4 | inactive | inactive | inactive | inactive | inactive | 0.138 µM |  | 5.92 | 5.82
17 | C[N+](C)(CCCC(O)(c1ccccc1)c1ccccc1)CCC[N+](C)(C)CCCC(O)(c1ccccc1)c1ccccc1 | 7.24 µM | 12 µM | 12.3 µM | 11.2 µM | 7.59 µM |  |  |  |  |  |  |  |  |  |  |  | 
